Measured values taken from ChEMBL document CHEMBL4190216, “Asymmetric 1,5-diarylpenta-1,4-dien-3-ones: Antiproliferative activity in prostate epithelial cell models and pharmacokinetic studies” (Eur J Med Chem, 2017).

Tests used:
[1] = system: DU-145; assay: Potency index, ratio of curcumin IC50 to test compound IC50 for human DU145 cells; assay type: functional
[2] = Plasma concentration in Sprague-Dawley rat at 10 mg/kg administered via oral gavage measured at 1 hr by HPLC-MS/MS analysis; assay type: ADME, organism-based
[3] = Plasma concentration in Sprague-Dawley rat at 10 mg/kg administered via oral gavage measured at 3 hrs by HPLC-MS/MS analysis; assay type: ADME, organism-based
[4] = Cmax in Sprague-Dawley rat at 10 mg/kg administered via oral gavage by HPLC-MS/MS analysis; assay type: ADME, organism-based; set-up: dose 10 mg/kg, route oral; conditions: in vivo
[5] = system: PWR-1E; assay: Potency index, ratio of curcumin IC50 to test compound IC50 for human PWR-1E cells expressing androgen receptor and PSA; assay type: functional
[6] = system: PC-3; assay: Antiproliferative activity against human PC3 cells assessed as decrease in cell viability after 3 days by WST assay; assay type: functional, cell-based; conditions: PC-3, 72 h
Procedure, shortened: (§1)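 Cells were seeded at 3,200 per well. PC-3 and LNCaP were grown in RPMI-1640 and DU-145 in EMEM, each with 10% FBS and 1% penicillin/streptomycin, at 37 °C and 5% CO2. Cells were exposed for 3 days to at least five concentrations, with DMSO as vehicle control. WST-1 reagent was then added for 3 h at 37 °C and absorbance read at 430 nm. IC50 came from linear inhibition, averaged over triplicates.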

[7] = AUC in Sprague-Dawley rat at 10 mg/kg administered via oral gavage by HPLC-MS/MS analysis; assay type: ADME, organism-based; conditions: in vivo
[8] = Antiproliferative activity against human LNCaP95 cells expressing androgen receptor splice variants assessed as decrease in cell viability after 5 days by trypan blue exclusion assay; assay type: functional, cell-based; conditions: LNCaP-95, 120 h
[9] = system: VCaP; assay: Antiproliferative activity against human VCaP cells expressing androgen receptor splice variants assessed as decrease in cell viability after 5 days by trypan blue exclusion assay; assay type: functional, cell-based; conditions: 120 h
[10] = system: DU-145; assay: Antiproliferative activity against human DU145 cells assessed as decrease in cell viability after 3 days by WST assay; assay type: functional, cell-based; conditions: DU-145, 72 h; procedure, shortened: as §1
[11] = system: Rattus norvegicus; assay: Acute toxicity in Sprague-Dawley rat assessed as mortality at 10 mg/kg administered via oral gavage after 72 hrs; assay type: organism-based; conditions: in vivo
Procedure, shortened: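 Male Sprague-Dawley rats (250–300 g, n = 4) each received a single 10 mg/kg oral gavage dose. The vehicle was 5% DMSO, 40% polyethylene glycol 400 and 55% saline. Blood was drawn from the lateral tail vein at 1, 3, 6 and 24 h for plasma drug levels. Toxicity was scored as observed deaths after dosing.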

[12] = system: PC-3; assay: Potency index, ratio of curcumin IC50 to test compound IC50 for human PC3 cells; assay type: functional
[13] = system: PWR-1E; assay: Antiproliferative activity against human PWR-1E cells expressing androgen receptor and PSA assessed as decrease in cell viability after 3 days by WST assay; assay type: functional, cell-based; conditions: 72 h
Procedure, shortened: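 Non-malignant prostate epithelial PWR-1E (adenovirus 12/SV40-immortalized) was seeded at 5,000 per well. Cells were exposed for 3 days at 37 °C in a CO2 incubator to at least five concentrations, with DMSO as vehicle control. WST-1 reagent was then added for 3 h at 37 °C and absorbance read at 430 nm. IC50 came from linear inhibition, as the mean of triplicate determinations.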

[14] = Tmax in Sprague-Dawley rat at 10 mg/kg administered via oral gavage by HPLC-MS/MS analysis; assay type: ADME, organism-based; conditions: in vivo
[15] = Plasma concentration in Sprague-Dawley rat at 10 mg/kg administered via oral gavage measured at 6 hrs by HPLC-MS/MS analysis; assay type: ADME, organism-based
[16] = Plasma concentration in Sprague-Dawley rat at 10 mg/kg administered via oral gavage measured after 1 day by HPLC-MS/MS analysis; assay type: ADME, organism-based
[17] = system: CWR22R; assay: Antiproliferative activity against human 22Rv1 cells expressing androgen receptor splice variants assessed as decrease in cell viability after 5 days by trypan blue exclusion assay; assay type: functional, cell-based; conditions: 22Rv1, 120 h
[18] = system: LNCaP; assay: Antiproliferative activity against human LNCAP cells assessed as decrease in cell viability after 3 days by WST assay; assay type: functional, cell-based; conditions: 72 h; procedure, shortened: as §1

## CC(C)n1c(/C=C/C(=O)/C=C/c2ccccn2)nc2ccccc21
[1]
  Ratio IC50: 219
[2]
  concentration at 1 h: 823 ng/mL
[3]
  concentration at 3 h: 4260 ng/mL
[4]
  Cmax: 13.5 µM
[5]
  Ratio IC50: 885
[6]
  IC50: 0.04 µM
[7]
  AUC: 17600 ng·h/mL
[8]
  IC50: 0.26 µM
[9]
  IC50: 0.64 µM
[10]
  IC50: 0.12 µM
[11]
  Activity: Toxic
[12]
  Ratio IC50: 636
[13]
  IC50: 0.01 µM
[14]
  Tmax: 3 h
[15]
  concentration at 6 h: 456 ng/mL
[16]
  concentration at 24 h: 103 ng/mL
[17]
  IC50: 0.45 µM
[18]
  IC50: 0.03 µM
